Test results reported in ChEMBL document CHEMBL4311952, “Discovery and Development of a Series of Pyrazolo[3,4-d]pyridazinone Compounds as the Novel Covalent Fibroblast Growth Factor Receptor Inhibitors by the Rational Drug Design” (J Med Chem, 2019).
Converted amounts (≈) assume the structure as drawn.

Legend:
[1] = Kinetic solubility of the compound in pH 7.4 PBS by nephelometric method; assay type: physicochemical; details: read-out: Kinetic_solubility
[2] = Half life in mouse liver microsomes at 0.1 uM in presence of NADPH by LC-MS/MS analysis; assay type: ADME, Microsome; details: for half-life at 0.1 µM: liver microsomes
In short: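 Mouse liver microsomes at 0.33 mg/mL protein with 5 mM MgCl2, 0.1 μM compound, 1 mM NADPH, 0.1 M Tris/HCl pH 7.4, final DMSO 0.01%. Pre-warmed 10 min at 37 °C, started with NADPH. Sampled at 0, 7, 17, 30 and 60 min, quenched with methanol, analysed by LC-MS/MS in duplicate. T1/2 = -0.693/k from first-order consumption.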

[3] = Tmax in Sprague-Dawley rat at 10 mg/kg, iv by LC-MS/MS analysis; assay type: ADME, organism-based; details: in vivo
In short: (§1)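 SD rats dosed in 5% DMSO + 5% Tween-80 in 90% saline, IV 10 mg/kg, PO 20 mg/kg or IP 20 mg/kg; blood collected and centrifuged to plasma, which was deproteinized with methanol containing internal standard, diluted and re-centrifuged; concentrations by LC/MS/MS.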

[4] = Cmax in Sprague-Dawley rat at 10 mg/kg, iv by LC-MS/MS analysis; assay type: ADME, organism-based; design: dose 10 mg/kg, route intravenous; details: in vivo
In short: (§2)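 SD rats dosed IV 10 mg/kg, PO 20 mg/kg or IP 20 mg/kg in 5% DMSO + 5% Tween-80 in 90% saline. Blood collected after dosing and spun to plasma. Plasma deproteinized with methanol containing internal standard, centrifuged, diluted with methanol and spun again. Compound in supernatant quantified by LC/MS/MS.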

[5] = AUC (0 to t) in Sprague-Dawley rat at 10 mg/kg, iv by LC-MS/MS analysis; assay type: ADME, organism-based; details: in vivo; in short: as §2
[6] = AUC (0 to infinity) in Sprague-Dawley rat at 10 mg/kg, iv by LC-MS/MS analysis; assay type: ADME, organism-based; design: dose 10 mg/kg, time infinity, route intravenous; details: in vivo; in short: as §2
[7] = MRT in Sprague-Dawley rat at 10 mg/kg, iv by LC-MS/MS analysis; assay type: ADME, organism-based; details: in vivo; in short: as §1
[8] = Half life in Sprague-Dawley rat at 10 mg/kg, iv by LC-MS/MS analysis; assay type: ADME, organism-based; details: in vivo; in short: as §2
[9] = Clearance in Sprague-Dawley rat at 10 mg/kg, iv by LC-MS/MS analysis; assay type: ADME, organism-based; details: in vivo; in short: as §2
[10] = Tmax in Sprague-Dawley rat at 20 mg/kg, po by LC-MS/MS analysis; assay type: ADME, organism-based; details: in vivo; in short: as §1
[11] = Cmax in Sprague-Dawley rat at 20 mg/kg, po by LC-MS/MS analysis; assay type: ADME, organism-based; design: dose 20 mg/kg, route oral; details: in vivo; in short: as §2
[12] = AUC (0 to t) in Sprague-Dawley rat at 20 mg/kg, po by LC-MS/MS analysis; assay type: ADME, organism-based; details: in vivo; in short: as §2
[13] = AUC (0 to infinity) in Sprague-Dawley rat at 20 mg/kg, po by LC-MS/MS analysis; assay type: ADME, organism-based; design: dose 20 mg/kg, route oral, time infinity; details: in vivo; in short: as §2
[14] = MRT in Sprague-Dawley rat at 20 mg/kg, po by LC-MS/MS analysis; assay type: ADME, organism-based; details: in vivo; in short: as §1
[15] = Half life in Sprague-Dawley rat at 20 mg/kg, po by LC-MS/MS analysis; assay type: ADME, organism-based; details: in vivo; in short: as §2
[16] = Oral bioavailability in Sprague-Dawley rat at 20 mg/kg by LC-MS/MS analysis; assay type: ADME, organism-based; details: in vivo; in short: as §1
[17] = Stability in rat blood assessed as parent compound remaining at 5 uM measured after 5 hrs by LC-MS/MS analysis; assay type: ADME, tissue-based; details: read-out: Stability
In short: (§3)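 Compound at 5 μM in fresh rat blood at 37 °C; samples at 0, 0.5, 1.0, 2.0 and 5.0 h, stopped by methanol protein precipitation; percentage of residual parent measured by LC-MS/MS.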

[18] = Volume of distribution at steady state in Sprague-Dawley rat at 10 mg/kg, iv by LC-MS/MS analysis; assay type: ADME, organism-based; details: in vivo; in short: as §1
[19] = Tmax in Sprague-Dawley rat at 20 mg/kg, ip by LC-MS/MS analysis; assay type: ADME, organism-based; details: in vivo; in short: as §1
[20] = Cmax in Sprague-Dawley rat at 20 mg/kg, ip by LC-MS/MS analysis; assay type: ADME, organism-based; design: dose 20 mg/kg, route intraperitoneal; details: in vivo; in short: as §2
[21] = AUC (0 to t) in Sprague-Dawley rat at 20 mg/kg, ip by LC-MS/MS analysis; assay type: ADME, organism-based; details: in vivo; in short: as §2
[22] = AUC (0 to infinity) in Sprague-Dawley rat at 20 mg/kg, ip by LC-MS/MS analysis; assay type: ADME, organism-based; design: dose 20 mg/kg, time infinity, route intraperitoneal; details: in vivo; in short: as §2
[23] = MRT in Sprague-Dawley rat at 20 mg/kg, ip by LC-MS/MS analysis; assay type: ADME, organism-based; details: in vivo; in short: as §1
[24] = Half life in Sprague-Dawley rat at 20 mg/kg, ip by LC-MS/MS analysis; assay type: ADME, organism-based; details: in vivo; in short: as §2
[25] = Drug metabolism in mouse liver microsomes at 3 uM measured after 180 mins by UPLC-UV/Q-TOF MS analysis; assay type: ADME, Microsome; details: 3 h
[26] = Drug metabolism in human liver microsomes assessed as oxidation at 3 uM measured after 180 mins by UPLC-UV/Q-TOF MS analysis; assay type: ADME, Microsome; details: 3 h
[27] = Drug metabolism in monkey liver microsomes assessed as oxidation at 3 uM measured after 180 mins by UPLC-UV/Q-TOF MS analysis; assay type: ADME, Macaca mulatta, Microsome; details: rhesus monkey, 3 h
[28] = Drug metabolism in dog liver microsomes assessed as oxidation at 3 uM measured after 180 mins by UPLC-UV/Q-TOF MS analysis; assay type: ADME, Canis lupus familiaris, Microsome; details: 3 h
[29] = Drug metabolism in rat liver microsomes assessed as oxidation at 3 uM measured after 180 mins by UPLC-UV/Q-TOF MS analysis; assay type: ADME, Microsome; details: 3 h
[30] = Drug metabolism in mouse liver microsomes assessed as oxidation at 3 uM measured after 180 mins by UPLC-UV/Q-TOF MS analysis; assay type: ADME, Microsome; details: 3 h
[31] = Drug metabolism in human liver microsomes assessed as amino demethylation at 3 uM measured after 180 mins by UPLC-UV/Q-TOF MS analysis; assay type: ADME, Microsome; details: 3 h
[32] = Drug metabolism in monkey liver microsomes assessed as amino demethylation at 3 uM measured after 180 mins by UPLC-UV/Q-TOF MS analysis; assay type: ADME, Macaca mulatta, Microsome; details: rhesus monkey, 3 h
[33] = Drug metabolism in dog liver microsomes assessed as amino demethylation at 3 uM measured after 180 mins by UPLC-UV/Q-TOF MS analysis; assay type: ADME, Canis lupus familiaris, Microsome; details: 3 h
[34] = Drug metabolism in rat liver microsomes assessed as amino demethylation at 3 uM measured after 180 mins by UPLC-UV/Q-TOF MS analysis; assay type: ADME, Microsome; details: 3 h
In short: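 Human, mouse, rat, dog or monkey liver fractions (1.0×10^6 cells/mL) in William's medium E (pH 7.4) with 3.0 μM substrate, 37 °C for 180 min. Stopped with equal volume ice-cold acetonitrile. Duplicates pooled per species, spun, dried under nitrogen, reconstituted in acetonitrile/water 10:90. Metabolites profiled by UPLC-UV/Q-TOF MS.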

[35] = Drug metabolism in mouse liver microsomes assessed as amino demethylation at 3 uM measured after 180 mins by UPLC-UV/Q-TOF MS analysis; assay type: ADME, Microsome; details: 3 h
[36] = Stability in rat blood at 5 uM measured after 5 hrs by LC-MS/MS analysis; assay type: ADME, tissue-based; in short: as §3

## CC(=O)c1ccccc1O
[1]
  solubility kinetic: 50 µM (≈ 6.81 µg/mL)

## C=CC(=O)Nc1ccc(-n2nc3c(=O)[nH]nc(N)c3c2-c2oc3ccc(C)cc3c2C)cc1
[1]
  solubility kinetic: 20 µM (≈ 8.81 µg/mL)
[2]
  half-life at 0.1 µM: 31 min
[3]
  Tmax: 4.98 min
[4]
  Cmax: 1880 ng/mL
[5]
  AUC(0-t): 1090 ng·h/mL
[6]
  AUC(0-inf): 1270 ng·h/mL
[7]; Sprague-Dawley, read-out: MRT
  MRT: 5.04 h
[8]
  half-life: 375 min
[9]; Sprague-Dawley
  clearance: 143 mL/min/kg
[10]
  Tmax: 51.7 min
[11]
  Cmax: 12.9 ng/mL
[12]
  AUC(0-t): 6.4 ng·h/mL
[13]
  AUC(0-inf): 6.4 ng·h/mL
[14]
  MRT: 2.17 h
[15]
  half-life: 106 min
[16]
  bioavailability: 0.29%

## Cc1ccc2oc(-c3c4c(N)n[nH]c(=O)c4nn3-c3ccc(NC(=O)/C=C/CN4CCOCC4)cc3)c(C)c2c1
[1]
  solubility kinetic: 50 µM (≈ 27 µg/mL)

## Cc1c(-c2c3c(N)n[nH]c(=O)c3nn2-c2ccc(NC(=O)/C=C/CN(C)C)cc2)oc2ccc(Br)cc12
[1]
  solubility kinetic: 50 µM (≈ 28.1 µg/mL)

## Cc1c(-c2c3c(N)n[nH]c(=O)c3nn2-c2ccc(NC(=O)/C=C/CN(C)C)cc2)oc2ccc(Cl)cc12
[1]
  solubility kinetic: 200 µM (≈ 104 µg/mL)
[2]; microsomes, 0.1 µM
  t1/2: 103 min
[17]
  remaining at 5 h, 5 µM: 20%
[5]
  AUC(0-t): 4310 ng·h/mL
[6]
  AUC(0-inf): 4410 ng·h/mL
[7]
  MRT: 1.64 h
[8]
  half-life: 513 min
[9]
  CL: 2.27 L/h/kg
[18]
  Vdss: 28 L/kg
[10]
  Tmax: 30 min
[11]
  Cmax: 7.3 ng/mL
[12]
  AUC(0-t): 32.6 ng·h/mL
[13]
  AUC(0-inf): 51.5 ng·h/mL
[14]
  MRT: 7.33 h
[15]
  half-life: 1300 min
[16]
  bioavailability: 0%
[19]
  Tmax: 30 min
[20]
  Cmax: 5040 ng/mL
[21]
  AUC(0-t): 16800 ng·h/mL
[22]
  AUC(0-inf): 17000 ng·h/mL
[23]
  MRT: 3.3 h
[24]
  half-life: 278 min
[25]
  Drug metabolism: 20%
[26]
  Drug metabolism: Metabolite_Detected
[27]
  Drug metabolism: Metabolite_Detected
[28]
  Drug metabolism: Metabolite_Detected
[29]
  Drug metabolism: Metabolite_Detected
[30]
  Drug metabolism: Metabolite_Detected
[31]
  Drug metabolism: Metabolite_Detected
[32]
  Drug metabolism: Metabolite_Detected
[33]
  Drug metabolism: Metabolite_Detected
[34]
  Drug metabolism: Metabolite_Detected
[35]
  Drug metabolism: Metabolite_Detected

## Cc1ccc2oc(-c3c4c(N)n[nH]c(=O)c4nn3-c3ccc(NC(=O)/C=C/CN(C)C)cc3)c(C)c2c1
[1]
  solubility kinetic: 50 µM (≈ 24.9 µg/mL)
[2]
  half-life at 0.1 µM: 63 min
[36]
  Stability: Stable

## C=CC(=O)Nc1ccc(-n2nc3c(=O)[nH]nc(N)c3c2-c2oc3ccc(Cl)cc3c2C)cc1
[1]
  solubility kinetic: 20 µM (≈ 9.22 µg/mL)
[2]
  half-life at 0.1 µM: 29 min

## CC(=O)c1cc(Br)ccc1O
[1]
  solubility kinetic: 50 µM (≈ 10.8 µg/mL)
